Measurements published in ChEMBL document CHEMBL1136355, “Benzyl vinylogous amide substituted aryldihydropyridazinones and aryldimethylpyrazolones as potent and selective PDE3B inhibitors” (Bioorg Med Chem Lett, 2003).

What was measured:
[1] = target: cGMP-inhibited 3',5'-cyclic phosphodiesterase 3A (Homo sapiens, UniProt Q14432); test: Inhibitory concentration required to inhibit human phosphodiesterase 3A expressed in Escherichia coli
Method in brief: (§1)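 PDE3A and PDE3B made in E. coli BL21(DE3) pLysS after IPTG induction. Soluble extract ammonium sulfate-precipitated (50% saturation), dialysed, partially purified on DEAE Sepharose with a 70–250 mM NaCl gradient. IC50 is the mean of two or more experiments.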

[2] = target: cGMP-inhibited 3',5'-cyclic phosphodiesterase 3B (Homo sapiens, UniProt Q13370); test: Inhibitory concentration required to inhibit human phosphodiesterase 3B expressed in Escherichia coli; method in brief: as §1
cGMP-inhibited 3',5'-cyclic phosphodiesterase 3B, sequence (Q13370 whole entry): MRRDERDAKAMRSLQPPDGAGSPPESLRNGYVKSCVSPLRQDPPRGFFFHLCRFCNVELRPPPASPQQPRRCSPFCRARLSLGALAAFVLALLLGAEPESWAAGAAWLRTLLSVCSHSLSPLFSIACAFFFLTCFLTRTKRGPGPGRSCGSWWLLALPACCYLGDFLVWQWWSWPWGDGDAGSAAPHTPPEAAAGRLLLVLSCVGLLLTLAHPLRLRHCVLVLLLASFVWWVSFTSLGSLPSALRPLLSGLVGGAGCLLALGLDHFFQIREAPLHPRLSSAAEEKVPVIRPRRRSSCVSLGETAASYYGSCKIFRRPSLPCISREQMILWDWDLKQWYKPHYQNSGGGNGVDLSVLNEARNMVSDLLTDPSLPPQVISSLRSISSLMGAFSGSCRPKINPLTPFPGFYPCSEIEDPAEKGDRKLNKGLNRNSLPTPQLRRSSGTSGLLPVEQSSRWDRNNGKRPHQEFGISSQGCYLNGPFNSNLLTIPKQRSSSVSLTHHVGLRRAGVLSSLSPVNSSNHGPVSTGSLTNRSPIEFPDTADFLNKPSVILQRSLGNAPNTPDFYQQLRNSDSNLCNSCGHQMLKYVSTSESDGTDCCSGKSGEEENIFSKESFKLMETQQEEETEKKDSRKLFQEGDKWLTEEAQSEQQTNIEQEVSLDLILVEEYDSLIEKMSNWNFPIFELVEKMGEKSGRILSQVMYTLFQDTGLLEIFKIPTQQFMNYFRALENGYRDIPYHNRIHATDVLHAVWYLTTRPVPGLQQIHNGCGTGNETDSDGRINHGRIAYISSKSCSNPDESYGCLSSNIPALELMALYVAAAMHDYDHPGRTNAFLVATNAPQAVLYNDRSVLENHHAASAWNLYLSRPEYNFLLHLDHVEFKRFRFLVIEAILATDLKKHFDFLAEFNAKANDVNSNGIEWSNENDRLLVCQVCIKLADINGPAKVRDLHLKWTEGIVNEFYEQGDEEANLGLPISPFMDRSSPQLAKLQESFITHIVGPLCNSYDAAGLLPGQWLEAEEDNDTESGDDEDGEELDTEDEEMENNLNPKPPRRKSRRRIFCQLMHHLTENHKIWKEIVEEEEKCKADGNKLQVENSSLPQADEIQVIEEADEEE

[3] = target: Phosphodiesterase 3 (Homo sapiens) (UniProt Q14432+Q13370); test: Relative inhibition of Phosphodiesterase 3A and Phosphodiesterase 3B; assay type: protein assay
Method in brief: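 PDE3A and PDE3B expressed in E. coli BL21 (DE3) pLysS after IPTG induction, ammonium sulfate precipitated, partially purified on DEAE Sepharose. Activity measured by [3H]cAMP SPA assay in 50 mM Tris pH 7.5, 8.3 mM MgCl2, 1.7 mM EGTA, 10 nM [3H]cAMP, room temperature, 2–15 min. IC50s on each isoform are means of two or more experiments.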

[4] = tested on: Rattus norvegicus; test: In vivo plasma glycerol increase in anesthetized rat at 1 mg/kg iv dose for 90 min; assay type: functional; conditions: 1 h, in the assay text read “60 min” for “90 min”
Method in brief: (§2)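 Anesthetized rats given compound by intravenous infusion (1.0 mg/kg). Plasma glycerol increase over vehicle followed over a 90 min period, with a reading at 60 min taken as an index of lipolysis.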

[5] = tested on: Rattus norvegicus; test: Increased metabolic rate in male rats for 8-h period after 3 mg/kg dose; assay type: functional
Method in brief: (§3)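 Male rats dosed orally at 1, 3 and 10 mg/kg. Metabolic rate monitored over 8 h post-dose and expressed as percentage increase in thermogenesis over the pre-dose rate.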

[6] = tested on: Rattus norvegicus; test: Maximal blood pressure decrease in rats at 0.02 mg/kg dose for 60 min; assay type: functional
Method in brief: (§4)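 Anesthetized rats given increasing intravenous doses (0.01–0.1 mg/kg). Mean arterial pressure recorded from 5 min to 60 min post-dose; decrease expressed as percentage.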

[7] = Half life in rat after intravenous administration at a concentration 0.5 mg/kg; assay type: ADME, organism-based; design: dose 0.5 mg/kg, route intravenous; conditions: in vivo
Method in brief: (§5)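 Rat pharmacokinetics after a 0.5 mg/kg intravenous dose; half-life and clearance derived from blood levels.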

[8] = tested on: Rattus norvegicus; test: Area under curve was determined in rat after oral administration at a concentration 1 mg/kg; assay type: ADME, organism-based; design: dose 1 mg/kg, route oral; conditions: in vivo
Method in brief: (§6)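 Rats dosed orally at 1.0 mg/kg. Blood levels were measured, and AUC was normalized and compared with iv exposure to give oral bioavailability.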

[9] = tested on: Rattus norvegicus; test: Increased metabolic rate in male rats for 8-h period after 10 mg/kg dose; assay type: functional; method in brief: as §3
[10] = Plasma clearance in rat after intravenous administration at a concentration 0.5 mg/kg; assay type: ADME, organism-based; design: dose 0.5 mg/kg, route intravenous; method in brief: as §5
[11] = tested on: Rattus norvegicus; test: In vivo plasma glycerol increase in anesthetized rat at 1 mg/kg iv dose for 60 min; assay type: functional; conditions: 1 h; method in brief: as §2
[12] = tested on: Rattus norvegicus; test: Maximal blood pressure decrease in rats at 0.1 mg/kg dose for 60 min; assay type: functional; method in brief: as §4
[13] = Oral bioavailability was determined in rat after oral administration at a concentration 1 mg/kg; assay type: ADME, organism-based; conditions: in vivo; method in brief: as §6

cGMP-inhibited 3',5'-cyclic phosphodiesterase 3A, sequence (Q14432 whole entry): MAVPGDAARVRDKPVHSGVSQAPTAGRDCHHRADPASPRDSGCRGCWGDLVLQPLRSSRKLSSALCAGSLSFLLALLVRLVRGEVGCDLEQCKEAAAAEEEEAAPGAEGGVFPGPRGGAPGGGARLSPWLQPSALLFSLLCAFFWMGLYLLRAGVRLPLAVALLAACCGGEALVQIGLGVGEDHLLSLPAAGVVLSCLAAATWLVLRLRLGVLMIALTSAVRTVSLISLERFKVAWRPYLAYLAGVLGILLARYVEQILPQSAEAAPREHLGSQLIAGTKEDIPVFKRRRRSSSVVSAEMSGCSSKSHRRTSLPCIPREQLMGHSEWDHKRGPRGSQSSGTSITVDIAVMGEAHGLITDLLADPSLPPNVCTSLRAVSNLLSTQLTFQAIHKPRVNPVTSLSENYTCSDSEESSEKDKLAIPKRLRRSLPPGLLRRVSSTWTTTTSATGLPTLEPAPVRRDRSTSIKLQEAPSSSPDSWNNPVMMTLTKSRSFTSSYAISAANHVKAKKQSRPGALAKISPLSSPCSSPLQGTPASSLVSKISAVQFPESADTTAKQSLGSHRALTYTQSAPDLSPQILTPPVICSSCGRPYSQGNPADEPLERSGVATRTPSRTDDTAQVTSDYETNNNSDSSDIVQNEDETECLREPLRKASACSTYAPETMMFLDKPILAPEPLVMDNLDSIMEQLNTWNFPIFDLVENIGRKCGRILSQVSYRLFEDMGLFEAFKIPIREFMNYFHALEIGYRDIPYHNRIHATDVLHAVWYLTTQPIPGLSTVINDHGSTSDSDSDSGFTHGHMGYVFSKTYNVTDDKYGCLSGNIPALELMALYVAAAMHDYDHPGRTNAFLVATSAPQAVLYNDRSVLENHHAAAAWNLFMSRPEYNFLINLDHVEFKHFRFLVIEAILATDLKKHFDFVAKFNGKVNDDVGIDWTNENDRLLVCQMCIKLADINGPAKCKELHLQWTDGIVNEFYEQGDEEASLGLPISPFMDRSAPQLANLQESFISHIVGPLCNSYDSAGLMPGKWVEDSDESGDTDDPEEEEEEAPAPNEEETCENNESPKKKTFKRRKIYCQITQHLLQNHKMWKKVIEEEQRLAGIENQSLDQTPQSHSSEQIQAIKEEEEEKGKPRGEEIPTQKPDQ

SMILES | IC50 [1] [nM] | IC50 [2] [nM] | also measured
CCc1cc(NC2=C(Cc3ccccc3)C(=O)CCC2)ccc1C1=NNC(=O)CC1C (stereo not drawn) | 101 | 21 | –
Cc1cc(NC2=C(Cc3cccc(C#N)c3)C(=O)CCC2)ccc1C1=NNC(=O)C1(C)C | 130 | 10 | –
CC1(C)C(=O)NN=C1c1ccc(NC2=C(Cc3cccc([N+](=O)[O-])c3)C(=O)CCC2)cc1Cl | 550 | 30 | –
Cc1cc(NC2=C(Cc3ccccc3)C(=O)CCC2)ccc1C1=NNC(=O)CC1C (stereo not drawn) | 22 | 2.6 | –
COc1ccc(CC2=C(Nc3ccc(C4=NNC(=O)CC4C)cc3)CCCC2=O)cc1 (stereo not drawn) | 2.3 | 0.7 | –
CC1(C)C(=O)NN=C1c1ccc(NC2=C(Cc3cccc(F)c3)C(=O)CCC2)cc1F | 43 | 5.6 | –
Cc1cc(C2=NNC(=O)CC2C)ccc1/N=C1\CCCC(O)=C1Cc1ccccc1 (stereo not drawn) | 3.7 | 0.61 | –
CC1CC(=O)NN=C1c1ccc(NC2=C(Cc3ccc([N+](=O)[O-])cc3)C(=O)CCC2)cc1 (stereo not drawn) | 24 | 5.5 | –
COc1ccccc1CC1=C(Nc2ccc(C3=NNC(=O)CC3C)cc2)CCCC1=O (stereo not drawn) | 0.39 | 0.13 | –
CC1(C)C(=O)NN=C1c1ccc(NC2=C(Cc3ccccc3F)C(=O)CCC2)cc1F | 16 | 1.1 | –
CC1CC(=O)NN=C1c1ccc(NC2=C(Cc3ccccc3)C(=O)CCC2)cc1F (stereo not drawn) | 1.6 | 0.24 | –
CC1(C)C(=O)NN=C1c1ccc(NC2=C(Cc3cccc(C#N)c3)C(=O)CCC2)cc1F | 69 | 3.2 | –
CC1CC(=O)NN=C1c1ccc(NC2=C(Cc3cccc(I)c3)C(=O)CCC2)cc1 (stereo not drawn) | 0.33 | 0.11 | –
CC1(C)C(=O)NN=C1c1ccc(NC2=C(Cc3ccc(F)cc3)C(=O)CCC2)cc1F | 63 | 3.1 | –
CC1(C)C(=O)NN=C1c1ccc(NC2=C(Cc3ccccc3Cl)C(=O)CCC2)cc1Cl | 77 | 6.3 | –
CCOC(=O)Nc1ccc(C2=NNC(=O)C[C@H]2C)cc1 | 24 | 8.5 | –
CC(=O)Nc1ccc(C2=NNC(=O)C[C@H]2C)cc1 | 96 | 37 | –
CC1=C(Nc2ccc(C3=NNC(=O)C[C@H]3C)cc2)CCCC1=O | 44 | 8.8 | –

SMILES | IC50 [1] [nM] | IC50 [2] [nM] | also measured
CC1CC(=O)NN=C1c1ccc(NC(=O)OCc2ccccc2)cc1 (stereo not drawn) | 2.9 | 1 | –
CC1(C)C(=O)NN=C1c1ccc(NC2=C(Cc3ccccc3Cl)C(=O)CCC2)cc1F | 7.2 | 0.53 | –
C[C@@H]1CC(=O)NN=C1c1ccc(NC(=O)c2ccccc2C(F)(F)F)cc1 | 15 | 5 | –
CC1CC(=O)NN=C1c1ccc(NC2=C(Cc3ccccc3C(F)(F)F)C(=O)CCC2)cc1 (stereo not drawn) | 0.83 | 0.35 | –
CC1CC(=O)NN=C1c1ccc(NC2=C(Cc3cccc([N+](=O)[O-])c3)C(=O)CCC2)cc1 (stereo not drawn) | 3.1 | 0.94 | –
CN(C(=O)CCCOc1ccc2[nH]c(=O)ccc2c1)C1CCCCC1 [CILOSTAMIDE] | – | 18 | –
CC1(C)C(=O)NN=C1c1ccc(NC2=C(Cc3cccc([N+](=O)[O-])c3)C(=O)CCC2)cc1F | 150 | 4.5 | Selectivity [3]: 33
CC1CC(=O)NN=C1c1ccc(NC2=C(Cc3cccc(F)c3)C(=O)CCC2)cc1 (stereo not drawn) | 2.8 | 0.7 | –
CC1(C)C(=O)NN=C1c1ccc(/N=C2\CCCC(O)=C2Cc2cccc(C#N)c2)c(F)c1F | 7.6 | 0.33 | Selectivity [3]: 23
C[C@@H]1CC(=O)NN=C1c1ccc(NC2=C(Cc3ccccc3)C(=O)CCC2)cc1 | 1.3 | 0.19 | ED50 [4]: 0.6 mg/kg; Metabolic rate [5]: 14%; Max decrease [6]: 20%; half-life [7]: 1 h; AUC [8]: 3.6 µM·h; Metabolic rate [9]: 21%; clearance [10]: 6.8 mL/min/kg; ED50 [11]: 0.6 mg/kg; Max decrease [12]: 40%; bioavailability [13]: 61%
CC1(C)C(=O)NN=C1c1ccc(NC2=C(Cc3c(Cl)cccc3Cl)C(=O)CCC2)cc1F | 2.2 | 0.13 | –
CC1(C)C(=O)NN=C1c1ccc(NC2=C(Cc3ccccc3)C(=O)CCC2)cc1F | 20 | 2.5 | –
Cc1cc(NC2=C(Cc3ccccc3)C(=O)CCC2)ccc1C1=NNC(=O)C1(C)C | 38 | 4.8 | –
CC1CC(=O)NN=C1c1ccc(NC2=C(Cc3ccccc3)C(=O)CCC2)cc1Cl (stereo not drawn) | 46 | 4.8 | –
CC1(C)C(=O)NN=C1c1ccc(NC2=C(Cc3ccccc3)C(=O)CCC2)cc1 | 53 | 10 | –
CC1CC(=O)NN=C1c1ccc(/N=C2\CCCC(O)=C2Cc2ccccc2)c(F)c1 (stereo not drawn) | 1.2 | 0.26 | –
CC1CC(=O)NN=C1c1ccc(NC2=C(Cc3cccc(Br)c3)C(=O)CCC2)cc1 (stereo not drawn) | 0.94 | 0.3 | –
CC1CC(=O)NN=C1c1cc(F)c(NC2=C(Cc3ccccc3)C(=O)CCC2)cc1F (stereo not drawn) | 1.6 | 0.62 | –
